Hits are enriched below; roughly 2.6% of the tested compounds scored in any of these assays.
SENP1 FRET inh: human SENP1 catalytic domain inhibitors, primary screen, biochemical, FRET, uHTS; 360,000 compounds, 0.21% hits; recombinant SENP1 catalytic domain, CyPet-SUMO1-YPet FRET cleavage; AID 624204, 2012; inhibition, % at 10 µM; Sentrin-specific protease 1 (Homo sapiens), Q9P0U3;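 active = inhibition at least 30% at 10 µM, raw YFP signal under a set limit, fluorescence ratio 0.5 to 1.5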;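 note: 0% = enzyme with DMSO and 100% = no enzyme wells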
Target sequence (Q9P0U3 419-644 limits assumed): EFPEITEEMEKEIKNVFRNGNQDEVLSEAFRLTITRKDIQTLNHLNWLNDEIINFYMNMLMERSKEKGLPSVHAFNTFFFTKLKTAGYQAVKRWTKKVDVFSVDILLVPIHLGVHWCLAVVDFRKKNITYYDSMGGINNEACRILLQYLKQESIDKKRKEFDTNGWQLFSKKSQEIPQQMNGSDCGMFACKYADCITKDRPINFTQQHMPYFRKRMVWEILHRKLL
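Controls: no-enzyme wells low, DMSO-plus-enzyme wells high control. Test system: human recombinant His6-tagged SENP1 catalytic domain enzyme. Reagent: SFCypet-SUMO1-SFYpet FRET protein substrate, 25 nM final. Doses: one dose per compound, 10 µM, 0.5% DMSO. Detection: FRET, CFP and YFP emission. Timing: 50 min reaction at room temperature.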
Platelet DG rel: inhibitors of platelet dense granule secretion, primary screen, cell-based, MLPCN, human platelets | human platelet-rich plasma, SFLLRN dense granule ATP release, luminescence | inhibition, %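 (compounds screened at 7.5 µM in platelet-rich plasma)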 | 300,000 compounds, 0.22% hits;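 active = mean replicate score, as percent of positive control, at or above 50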
SENP8 block-1: human SENP8 protease inhibitors, primary screen, biochemical, fluorescence, Nedd8 protein substrate, uHTS | inhibition, % at 20 µM | 360,000 compounds, 0.64% hits | recombinant SENP8; in the data active = inhibition mostly above about 40%, no sharp cut-off; inactive = mostly below about 27%
Target sequence (Q96LD8 whole entry, looked up): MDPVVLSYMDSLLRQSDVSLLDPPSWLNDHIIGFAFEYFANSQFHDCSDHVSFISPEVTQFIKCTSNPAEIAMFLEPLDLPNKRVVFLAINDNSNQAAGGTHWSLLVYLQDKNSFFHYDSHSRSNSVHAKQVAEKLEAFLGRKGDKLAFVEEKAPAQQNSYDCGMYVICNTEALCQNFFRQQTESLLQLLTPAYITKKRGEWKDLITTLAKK
SENP8 block-2: SENP8 protease inhibitors, primary screen, biochemical, luminescence; purified SENP8, Z-RLRGG-aminoluciferin cleavage; 330,000 compounds, 1.2% hits; inhibition, % at 10 µM; AID 2540, 2010; Sentrin-specific protease 8 (Homo sapiens), Q96LD8; in the data active = inhibition above about 50%
SENP7 inh: SENP7 protease inhibitors, primary screen, biochemical, luminescence, uHTS | Sentrin-specific protease 7 (Homo sapiens), Q9BQF6 | recombinant SENP7, Z-RLRGG-aminoluciferin luminescence, 40 min | inhibition, % at 5 µM | 330,000 compounds, 1.5% hits | AID 434973, 2010;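 active = inhibition above about 50% at the single test dose, limit read from the data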;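 note: plate controls were DMSO with enzyme for no effect and no enzyme buffer wells for full effect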
SENP6 inh: SENP6 protease inhibitors, primary screen, biochemical, luminescence, uHTS; Sentrin-specific protease 6 (Homo sapiens), Q9GZR1; Recombinant SENP6 catalytic domain, aminoluciferin luminescence; inhibition, % at 10 µM; 330,000 compounds, 1.8% hits; AID 2599, 2010;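 active = inhibition above about 50% at the single tested dose, limit read from the data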;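 note: plate controls were DMSO wells with enzyme for no effect and DMSO wells lacking enzyme for full effect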
SENP8 conf: SENP8 protease inhibitors, retest, confirmation, biochemical, luminescence, single concentration. shares compounds with SENP7 inh. Recombinant SENP8, Z-RLRGG-aminoluciferin luminescence, 60 min. inhibition, % at 12.5 µM. 6,200 compounds, 40% hits. AID 488912, 2010;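 active = mean inhibition across replicates above about 50%, limit read from the data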
SENP6 conf: SENP6 protease inhibitors, confirmation, biochemical, luminescence, single concentration; shares compounds with SENP7 inh; recombinant SENP6, Z-RLRGG-aminoluciferin luminescence; inhibition, % at 12.5 µM; 6,200 compounds, 58% hits
SENP7 conf: SENP7 protease inhibitors, retest, confirmation, biochemical, luminescence, single concentration | shares compounds with SENP7 inh | recombinant SENP7, Z-RLRGG-aminoluciferin luminescence, 40 min | inhibition, % at 12.5 µM | 6,200 compounds, 69% hits | AID 488917, 2010
Casp3 select: caspase-3 protease inhibitors, confirmation, selectivity assay for SENP inhibitor project, biochemical, single concentration | purified caspase-3, Z-DEVD-aminoluciferin luminescence, 60 min | 6,200 compounds, 60% hits | shares compounds with SENP7 inh | inhibition, % at 12.5 µM | AID 488918, 2010;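 active = mean inhibition above about 50%, limit read from the data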;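 note: plate controls were enzyme with DMSO for no effect and wells without caspase-3 for full effect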
Luc interf: interferes with luciferase luminescence in SENP counter-screen; shares compounds with SENP7 inh; Pre-incubated SENP8/Z-RLRGG-aminoluciferin, luciferase luminescence interference; inhibition, % at 12.5 µM; 6,200 compounds, 39% hits; AID 488919;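 active = mean inhibition above about 50% when retested at one dose, limit read from the data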;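 note: plate controls were DMSO wells with completed reaction for no effect and substrate without enzyme for full effect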
Active calls of the source: *; i = inactive; · = no result given.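 Rule for the calls, unless noted: active = mean inhibition above about 50% in the one-dose retest (limit read from the data); inactive = the rest.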

SMILES	SENP1 FRET inh	Platelet DG rel	SENP8 block-1	SENP8 block-2	SENP7 inh	SENP6 inh	SENP8 conf	SENP6 conf	SENP7 conf	Casp3 select	Luc interf
COc1ccc(-c2cn(Cc3ccc(C(N)=O)cc3)c(-c3ccncc3)n2)cc1	2	·	-494	61*	68*	72*	71*	69*	91*	76*	54*
O=C(NC(=S)Nc1cccc(CO)c1)c1ccc(-c2ccccc2)cc1	1	4	6	27	10	56*	6	-2	15	4	-1
CCOc1ccc(/C=N/NC(=O)c2ccc(Cn3cc(Br)cn3)o2)cc1	-1	-5	-48	3	8	55*	22	17	57*	23	50
CN1C(=S)SC(N(O)C(=O)Nc2ccccc2)C1(C)C (stereo not given)	1	7	17	5	4	8	·	·	·	·	·
CCCN(CCC)Cc1cc(=O)oc2cc(C)c(Cl)cc12	-6	·	3	·	·	·	·	·	·	·	·
N#Cc1c(/N=C/c2ccco2)sc2c1CCCCC2	-1	8	20	94*	96*	92*	4	98*	69*	75*	22
CCOCCC(=O)Nc1ccc2c(c1)c(=O)n(C)n2-c1ccccc1F	4	·	-486	·	·	·	·	·	·	·	·
CN(C1=C(NC(=O)c2ccccc2)C(=O)c2ccccc2C1=O)C1CCS(=O)(=O)C1 (stereo not given)	12	-7	64*	60*	53*	95*	70*	87*	57*	75*	0
NC(=O)c1c(NC(=O)c2ccccc2)sc2c1CCC2	-5	4	-126	41	12	57*	-5	15	83*	42	0
CCCCNS(=O)(=O)c1ccc(S(=O)(=O)N2CCC3(CC2)OCCO3)cc1	2	-8	4	5	3	-1	·	·	·	·	·
O=c1cc(-c2ccc(O)cc2)oc2cc(O)cc(O)c12	-5	-5	14	54*	29	70*	52*	51*	75*	40	62*
O=C(NCc1ccc2c(c1)OCO2)c1ccccn1	2	9	25	-11	0	2	·	·	·	·	·
O=c1c(-c2ccc(Cl)cc2)c[nH]n1-c1ccccc1	1	8	-6	42	6	54*	22	38	48	66*	7
Cc1ccc(N2CC(C)Cn3c2nc2c3c(=O)[nH]c(=O)n2C)cc1C (stereo not given)	1	·	5	-3	-10	-19	·	·	·	·	·
O=C(O)c1ccccc1C(=O)Nc1cc(-c2ccccc2)[nH]n1	1	6	2	3	0	-18	·	·	·	·	·
CN=C1S/C(=C\c2ccc(SC)cc2)C(=O)N1C	-4	2	-147	62*	62*	70*	69*	67*	84*	65*	47
c1ccc(CN2CCOCC2)cc1	1	-2	4	1	87*	-7	4	0	-3	-2	-3
COc1ccc2c(c1)C(C)(Cc1ccc(C(=O)c3ccccc3)cc1)C(=O)N2 (stereo not given)	2	·	9	·	·	·	·	·	·	·	·
CSc1ccccc1NC(=O)Nc1ccc(Cl)cc1	0	0	13	92*	96*	7	3	96*	101*	85*	63*
O=C(NCc1ccccc1)C(=O)NCC(c1ccco1)N1CCOCC1 (stereo not given)	0	-12	16	7	1	15	·	·	·	·	·
COc1ccc(-c2nc(-c3cccnc3)no2)cc1OC	3	-6	-14	5	24	11	·	·	·	·	·
Cc1nc2ccc([N+](=O)[O-])cc2[nH]1	0	-8	-6	1	3	-13	·	·	·	·	·
Oc1ccc(/C=N/Nc2nccnc2Cl)cc1	2	98*	-61	98*	99*	97*	98*	99*	102*	98*	98*
CSc1ccc(CN(C)CC(=O)NC(C)c2ccccc2)cc1 (stereo not given)	1	-21	13	2	6	0	·	·	·	·	·
O=C(Nc1nc2c(F)c(F)c(F)cc2s1)c1ccco1	0	-9	-99	53*	38	68*	49	48	78*	52*	21
SMILES	SENP1 FRET inh	Platelet DG rel	SENP8 block-1	SENP8 block-2	SENP7 inh	SENP6 inh	SENP8 conf	SENP6 conf	SENP7 conf	Casp3 select	Luc interf
O=C(Nc1ccc2c(c1)OCCO2)c1ccc2nccnc2c1	0	16	16	39	2	53*	50*	48	82*	80*	60*
Nc1ccc(-c2nc3ccc(N)cc3s2)cc1	-79	54*	-432	86*	95*	95*	92*	92*	99*	93*	90*
CC1=NN(c2ccccc2)C(=O)/C1=C\c1ccc(Oc2ccc([N+](=O)[O-])cc2[N+](=O)[O-])cc1	3	4	41*	4	68*	25	11	14	0	-1	0
NS(=O)(=O)c1ccc(CNS(=O)(=O)c2cc(C(=O)O)ccc2Cl)cc1	4	-1	19	2	-2	3	·	·	·	·	·
CC(C)[C@H]1C(=O)Nc2ccccc2N1C(=O)N[C@@H](Cc1ccccc1)C(=O)N[C@H](Cc1ccccc1)C(=O)O	1	0	29	-2	3	-14	·	·	·	·	·
COc1ccc2nc(Nc3ccccc3OC)sc2c1	0	22	16	92*	98*	92*	96*	96*	101*	91*	87*
COc1ccc(NC(=O)Nc2ccc(N(C)C)cc2)cc1	3	17	17	47	77*	81*	24	70*	90*	85*	14
CCCNC(=O)C1CC(=O)N(c2ccc(OCc3ccc(Cl)cc3)cc2)C1 (stereo not given)	2	5	4	61*	88*	84*	37	37	38	44	13

Screening results deposited in PubChem by several laboratories.
